Screening data: PubChem BioAssay, several laboratories
HCV NS3 hel inh – blocks Hepatitis C virus NS3 helicase unwinding; NS3 helicase DNA unwinding, Cy5 molecular beacon fluorescence; 0.56% of 290,000 active; AID 1800; inhibition, % at 10.9 µM;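 active = inhibition above the mean of all tested compounds plus 3 SD, set per campaign, cut at about 35% in these data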
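assay system = NS3 helicase fragment of HCV | buffer or medium = MOPS pH 6.5, MgCl2, DTT, Tween20, BSA | timing = 60 min unwinding reaction at 25 °C after ATP addition | signal = Cy5 beacon fluorescence read at start and 1 h | read-out basis = % inhibition of unwinding | control set = low DMSO, high thioflavine S at 110 µM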
FID counter – displaces DNA intercalator in HCV helicase counter-screen | DNA fluorescent intercalator displacement, fluorescence | inhibition, % at 7.9 µM | 0.17% of 290,000 active | AID 1845; in the data active = inhibition above about 37%;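 note: higher means more ethidium bromide displaced from hairpin DNA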
T cruzi inh – blocks replication of Trypanosoma cruzi. T. cruzi beta-gal in NIH3T3, luminescence, 90 h. inhibition, % (concentration not given with the values). 1.4% of 300,000 active. AID 1885;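 active = mean inhibition across valid replicates above about 55%, limit read from the data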;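 note: signal also drops with host cell toxicity which is not excluded here; higher percent means less beta-gal luminescence so fewer parasites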
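Material: NIH/3T3 host cells with β-galactosidase reporter T. cruzi; Input: 5,000 host fibroblasts per well; Medium: DMEM, 2% fetal bovine serum; Compound: 50 nL DMSO compound solution per well; Schedule: 3 h host attachment, then at least 90 h co-culture; Detection: luminescent β-galactosidase signal after 60 min lysis.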
MEKK2 mut-MEK5 – signal of MEK5 binding to mutant human MEKK2 PB1 domain. AID 1530. percent response, % at 10 µM. bead flow cytometry, Alexa488-MEK5 binding to MEKK2 mutant. 0.35% of 290,000 active; in the data active = percent response above about 24%, passing the limit was not always enough
MEKK3 PB1 HTS – raises or lowers MEK5 binding to the human MEKK3 PB1 domain. 1.4% of 290,000 active. bead-based flow cytometry, Alexa488-MEK5 binding to MEKK3; actives lie on both sides; 0 = blocked by unlabeled MEK5, 100 = vehicle. binding response (% of control), % at 10 µM. AID 1529;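 active = binding response more than 3 SD above or below the average of its plate-row segment, actives on both sides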;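 note: Alexa488 bead fluorescence after subtracting the streptavidin-only scavenger bead signal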
Target sequence (Q99759 whole entry, looked up, the tested form may be a part): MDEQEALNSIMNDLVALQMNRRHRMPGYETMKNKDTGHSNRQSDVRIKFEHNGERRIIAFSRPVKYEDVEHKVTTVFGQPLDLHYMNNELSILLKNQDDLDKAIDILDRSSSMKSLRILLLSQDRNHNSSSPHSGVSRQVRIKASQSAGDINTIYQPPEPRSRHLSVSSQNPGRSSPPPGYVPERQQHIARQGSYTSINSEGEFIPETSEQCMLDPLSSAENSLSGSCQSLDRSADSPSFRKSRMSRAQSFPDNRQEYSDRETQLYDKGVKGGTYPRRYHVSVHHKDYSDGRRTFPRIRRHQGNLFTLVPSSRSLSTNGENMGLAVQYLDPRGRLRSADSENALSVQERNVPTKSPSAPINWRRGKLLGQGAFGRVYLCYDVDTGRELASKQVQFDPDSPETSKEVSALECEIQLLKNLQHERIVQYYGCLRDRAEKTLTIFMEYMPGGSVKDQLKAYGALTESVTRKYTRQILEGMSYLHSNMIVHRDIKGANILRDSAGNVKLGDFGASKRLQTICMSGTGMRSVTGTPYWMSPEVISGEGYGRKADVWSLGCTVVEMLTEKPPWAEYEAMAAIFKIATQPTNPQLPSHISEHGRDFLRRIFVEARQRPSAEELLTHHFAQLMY
MEKK2wt PB1 HTS – raises or lowers MEK5 binding to wildtype human MEKK2 PB1 domain; Q9Y2U5; bead flow cytometry, Alexa488-MEK5 binding to MEKK2 WT; actives lie on both sides; binding response (% of control), % at 10 µM; 1.1% of 290,000 active; in the data active = binding response below about 67% or above about 130%
MEKK2wt confirm – raises or lowers MEK5 binding to wildtype human MEKK2, retest; bead flow cytometry, Alexa488-MEK5 binding to MEKK2 WT; actives lie on both sides; AID 1892; 2.4% of 5,900 active; binding response (% of control), % at 10 µM; shares compounds with MEKK3 PB1 HTS; in the data active = binding response below about 16% or above about 210%; inactive = in between
MEKK2mut confirm – signal of MEK5 binding to mutant human MEKK2, retest; shares compounds with MEKK3 PB1 HTS; percent response, % at 10 µM; 2% of 5,900 active; bead flow cytometry, Alexa488-MEK5 binding to MEKK2 mutant; in the data active = percent response mostly above about 71%, no sharp cut-off; inactive = mostly below about 38%;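 note: higher means compound restores mutant binding toward wildtype level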
MEKK3-MEK5 inh – MEKK3-MEK5 PB1 inhibition, single concentration confirmation; binding response (% of control), % at 10 µM; shares compounds with MEKK3 PB1 HTS; bead flow cytometry, Alexa488-MEK5 binding to MEKK3; stronger effect = lower value; 1.8% of 5,900 active; AID 1894;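 active = binding response below 72% of control, or above a set upper limit, though filed actives all read lower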
Hits are given with their value; i = inactive; nt = no result shown; [ ] = remark or other dose. Rows were chosen to be rich in hits. Some 4.1% of all compounds tested hit in one or more screens of this group.

SMILES | HCV NS3 hel inh | FID counter | T cruzi inh | MEKK2 mut-MEK5 | MEKK3 PB1 HTS | MEKK2wt PB1 HTS | MEKK2wt confirm | MEKK2mut confirm | MEKK3-MEK5 inh
Cc1cc(Sc2nc(N(C)C)nc(N(C)C)n2)nc(Cl)n1 | i | i | i | i | 137 | i | i | i | i
Cc1nnc(SCC(=O)NCc2ccco2)[nH]c1=O | i | i | i | i | 133 | 135 | i | i | i
COc1ccc(N2CC(C)Cn3c2nc2c3c(=O)n(Cc3ccccc3)c(=O)n2C)c(OC)c1 (stereo unspecified) | i | i | i | i | 73.0[inhibitor] | i | i | i | i
CCOC(=O)c1c(NC(=O)N/N=C/c2ccc(O)c(OC)c2)sc(C(C)=O)c1C | i | i | i | i | i | i | nt | nt | nt
CCN1CCN(c2cc(C)c3cc(NC(=O)c4cnccn4)ccc3n2)CC1 | nt | nt | i | i | i | i | nt | nt | nt
Cc1ccccc1NC(NC(=O)c1cccnc1)C(Cl)(Cl)Cl (stereo unspecified) | i | i | i | i | 132.0 | i | i | i | i
COc1ccc(NC(=O)c2cccc(Oc3ccc([N+](=O)[O-])cc3Cl)c2)cc1 | i | i | i | i | i | i | nt | nt | nt
CN1C/C(=C/c2cccnc2)C(=O)/C(=C/c2cccnc2)C1 | i | i | nt | i | 59[inhibitor] | i | i | i | i
O=C(CN1C(=O)c2cccc([N+](=O)[O-])c2C1=O)N1CCN(c2ccc(F)cc2)CC1 | i | i | i | i | 47[inhibitor] | i | i | i | i
CCCCOC(=O)c1ccc(NC(=O)c2ccccc2OC)cc1 | i | i | i | i | 136 | i | i | i | i
CCC(C)NC(=O)CCC(=O)Nc1ccc2nc(N3CCOCC3)cc(C)c2c1 (stereo unspecified) | i | i | i | i | i | i | nt | nt | nt
O=C(c1ccc(OCCN2CCCCC2)cc1)c1c(-c2ccc(O)cc2)sc2cc(O)ccc12 | nt | nt | i | 28.0 | i | 201.0 | i | i | i
Cc1nc(NC(=O)Nc2ccc(Cl)cc2)sc1C | i | i | i | i | i | i | nt | nt | nt
O=C(CSc1ccc2ccccc2c1)NC1CCCc2ccccc21 (stereo unspecified) | i | i | i | i | 130 | i | i | i | i
COc1ccccc1Nc1nc(N)nc(CSC(=S)N2CCC(C)CC2)n1 | i | i | i | i | i | i | nt | nt | nt
CCN(CC)S(=O)(=O)c1cc(NC(=O)CCNC(=O)c2ccco2)ccc1C | i | i | i | i | i | i | nt | nt | nt
O=[N+]([O-])c1cc(S(=O)(=O)N2CCCC2)ccc1NCCCN1CCOCC1 | i | i | i | i | i | i | nt | nt | nt
O=C(CSc1n[nH]c(=O)[nH]c1=O)N/N=C/c1ccccc1 | i | i | i | i | i | i | nt | nt | nt
Cc1ccc[n+](CC(=O)Nc2ccc(C)c(C)c2)c1 | i | i | i | i | i | i | nt | nt | nt
O=C(/C=C/c1cccc([N+](=O)[O-])c1)NCCSCc1ccc(Cl)cc1 | i | i | i | i | 144.0 | i | i | i | i
Cn1c(SCC#N)nc2ccccc2c1=O | i | i | i | i | 128 | i | i | i | i
Cc1ccc(/C(O)=C/c2nc3ccccc3oc2=O)cc1 | i | i | i | i | i | i | nt | nt | nt
NC(=O)C1CCN(C(=O)CC(c2ccccc2)c2ccccc2)CC1 | i | i | i | i | i | i | nt | nt | nt
Cc1nn(-c2ccccc2)c(Cl)c1/C=N/NC(N)=O | i | i | i | i | i | i | nt | nt | nt
O=c1[nH]cnc2c1sc(=S)n2-c1ccccc1 | i | i | i | i | i | i | nt | nt | nt
CN(C(=O)CCN1C(=O)c2ccccc2C1=O)c1ccccc1 | i | i | i | i | i | i | nt | nt | nt
